In ChEMBL document CHEMBL2176909, “Kaurenoic acid from Sphagneticola trilobata Inhibits Inflammatory Pain: effect on cytokine production and activation of the NO-cyclic GMP-protein kinase G-ATP-sensitive potassium channel signaling pathway” (J Nat Prod, 2012):
Activity calls are given as the source filed them.

Experiments:
Mus musculus [1] = assay: Antinociceptive activity in Swiss mouse assessed as inhibition of acetic acid-induced writhing at 3 to 30 mg/kg, ip administered 30 mins prior to acetic acid challenge; format: functional, organism-based
Procedure, shortened: (§1)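 Mice dosed ip or po (3–30 mg/kg, 2% DMSO in saline) 30 min before ip acetic acid (0.8% v/v, 10 mL/kg). Indomethacin 5 mg/kg ip given 40 min before. Cumulative writhing score over 20 min. n = 6.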

Mus musculus [2] = assay: Antinociceptive activity against formalin-induced pain in Swiss mouse assessed as inhibition of paw licking at 10 mg/kg, po administered 30 mins prior to formalin challenge; format: functional, organism-based; set-up: dose 10 mg/kg
Procedure, shortened: (§2)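 Swiss mice dosed 10 mg/kg po 30 min before intraplantar formalin (25 μL of 1.5% in saline). Flinches and licking time counted over 0–30 min in 5-min bins and reported as 0–15 and 15–30 min phases. n = 6.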

Mus musculus [3] = assay: Antihyperalgesic activity in carrageenan-induced mechanical hyperalgesia Swiss mouse model assessed as paw withdrawal latency at 10 mg/kg, po administered 30 mins prior to challenge measured after 1 to 5 hrs post challenge by electronic pressure-meter test in presence of 30 mg/kg L-NAME; format: functional, organism-based
Procedure, shortened: (§3)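 Swiss mice given L-NAME (10–90 mg/kg ip) 60 min before 10 mg/kg po. Intraplantar carrageenin (100 μg/paw) 30 min later. Mechanical threshold by electronic pressure-meter at 5 h, reported as Δ withdrawal threshold (g). n = 5.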

Mus musculus [4] = assay: Antihyperalgesic activity in complete Freund's adjuvant-induced Swiss mouse pain model assessed as paw withdrawal latency at 10 mg/kg, po starting 1 hr post challenge for 7 days measured on day 1 post challenge by electronic pressure-meter test; format: functional, organism-based; set-up: dose 10 mg/kg
Procedure, shortened: (§4)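 Male Swiss mice injected intraplantar with CFA (10 μL/paw). Dosing is daily from 1 h after CFA for 7 days, either 10 mg/kg po or indomethacin 5 mg/kg ip. Electronic pressure-meter Δ withdrawal threshold (g) measured every 24 h. n = 6.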

Mus musculus [5] = assay: Antiinflammatory activity in complete Freund's adjuvant-induced Swiss mouse pain model assessed as inhibition of paw licking at 10 mg/kg, po administered 30 mins prior to challenge; format: functional, organism-based; set-up: dose 10 mg/kg
Procedure, shortened: (§5)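 10 mg/kg po (or vehicle) given 30 min before intraplantar CFA (10 μL/paw) in Swiss mice. Paw flinches and licking time counted over 30 min as cumulative totals. n = 6.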

Mus musculus [6] = assay: Antihyperalgesic activity in carrageenan-induced mechanical hyperalgesia Swiss mouse model assessed as paw withdrawal latency at 10 mg/kg, po administered 30 mins prior to challenge measured after 1 to 5 hrs post challenge by electronic pressure-meter test in presence of soluble […] inhibitor ODQ; format: functional, organism-based; set-up: dose 10 mg/kg
Procedure, shortened: (§6)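 Pretreatment ip: ODQ 0.3 mg/kg in 2% DMSO/saline at 30 min, KT5823 0.5 μg/mouse in 2% DMSO/saline at 5 min, or glybenclamide 0.3 mg/kg in 5% Tween 80/saline at 45 min. Each is followed by 10 mg/kg po, then intraplantar carrageenin (100 μg/paw) 30 min later. Pressure-meter Δ threshold (g) at 1, 3 and 5 h. n = 5.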

Mus musculus [7] = assay: Antinociceptive activity in Swiss mouse assessed as inhibition of PBQ-induced writhing at 10 mg/kg, po administered 30 mins prior to PBQ challenge; format: functional, organism-based; set-up: dose 10 mg/kg
Procedure, shortened: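 Swiss mice dosed po (10 mg/kg) 30 min before ip PBQ (1890 μg/kg in 2% DMSO/saline). Indomethacin 5 mg/kg ip given 40 min before. Cumulative writhing score over 20 min. n = 6.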

Mus musculus [8] = assay: Antihyperalgesic activity in carrageenan-induced mechanical hyperalgesia Swiss mouse model assessed as paw withdrawal latency at 10 mg/kg, po administered 30 mins prior to challenge measured after 1 to 5 hrs post challenge by electronic pressure-meter test in presence of glibenclamide; format: functional, organism-based; set-up: dose 10 mg/kg; procedure, shortened: as §6
Mus musculus [9] = assay: Antihyperalgesic activity in po dosed carrageenan-induced mechanical hyperalgesia Swiss mouse model assessed as paw withdrawal latency administered 30 mins prior to challenge by electronic pressure-meter test; format: functional, organism-based
Procedure, shortened: (§7)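 Male Swiss mice dosed po (1–10 mg/kg, 2% DMSO in saline) 30 min before intraplantar carrageenin (100 μg/paw). Control indomethacin 5 mg/kg ip given 40 min before. Electronic pressure-meter readings at 1, 3 and 5 h, mean of three. Δ withdrawal threshold (g) is the post-stimulus reading minus zero-time. n = 5.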

Mus musculus [10] = assay: Toxicity in Swiss mouse assessed as sedative effect at 10 mg/kg, po after 1.5 to 5.5 hrs by roto-rod test; format: organism-based; set-up: dose 10 mg/kg, route oral; settings: in vivo
Procedure, shortened: (§8)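 Rota-rod turning at 22 rpm. Mice are pre-selected 24 h earlier by staying on for two 120 s periods. Dosing is vehicle (20% Tween 80/saline) or 10 mg/kg po, with testing at 1.5, 3.5 and 5.5 h and a 120 s cutoff. n = 6.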

Mus musculus [11] = assay: Antihyperalgesic activity in carrageenan-induced mechanical hyperalgesia Swiss mouse model assessed as paw withdrawal latency at 10 mg/kg, po administered 30 mins prior to challenge measured after 1 to 5 hrs post stimulus by electronic pressure-meter test; format: functional, organism-based; set-up: dose 10 mg/kg; procedure, shortened: as §7
Mus musculus [12] = assay: Antihyperalgesic activity in PGE2-induced mechanical hyperalgesia Swiss mouse model assessed as paw withdrawal latency at 10 mg/kg, po administered 30 mins prior to challenge measured at 3 hrs post compound treatment by electronic pressure-meter test; format: functional, organism-based; set-up: dose 10 mg/kg
Procedure, shortened: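 Male Swiss mice given 10 mg/kg po (vehicle 2% DMSO in saline) 30 min before intraplantar PGE2 (100 ng/paw). Electronic pressure-meter test 3 h after stimulus, each value the mean of three readings. Result is Δ withdrawal threshold (g), zero-time mean subtracted. n = 5.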

Mus musculus [13] = assay: Antihyperalgesic activity in carrageenan-induced mechanical hyperalgesia Swiss mouse model assessed as paw withdrawal latency at 10 mg/kg, po administered 30 mins prior to challenge measured after 1 to 5 hrs post challenge by electronic pressure-meter test in presence of 10 mg/kg L-NAME; format: functional, organism-based; procedure, shortened: as §3
Mus musculus [14] = assay: Antiinflammatory activity in Swiss mouse model assessed as inhibition of carrageenan-induced IL-1beta production in cutaneous plantar tissue at 10 mg/kg, po administered 30 mins prior to challenge measured 3 hrs post challenge by ELISA; format: functional, organism-based; set-up: dose 10 mg/kg
Procedure, shortened: (§9)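 Swiss mice given 10 mg/kg po 30 min before intraplantar carrageenin (100 μg/paw). At 3 h, plantar skin is removed under terminal anesthesia and homogenized in buffer with protease inhibitors. IL-1β and TNF-α measured by ELISA, as pg/paw. Saline-injected paws serve as controls. n = 5.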

Mus musculus [15] = assay: Antihyperalgesic activity against thermal hyperalgesia in Swiss mouse assessed as increase in thermal nociceptive threshold at 10 mg/kg, po after 1.5 to 5.5 hrs by hot plate test; format: functional, organism-based; set-up: dose 10 mg/kg
Procedure, shortened: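 Male Swiss mice (25–30 g), 10 mg/kg po. Hot plate at 55 °C inside a glass cylinder. Two baseline latencies taken ≥10 min apart, then latency read at 1.5, 3.5 and 5.5 h after dosing. Endpoint is jumping or paw licking, with a 30 s cutoff.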

Mus musculus [16] = assay: Antiinflammatory activity in complete Freund's adjuvant-induced Swiss mouse pain model assessed as inhibition of paw flinching at 10 mg/kg, po administered 30 mins prior to challenge; format: functional, organism-based; set-up: dose 10 mg/kg; procedure, shortened: as §5
Mus musculus [17] = assay: Antihyperalgesic activity in complete Freund's adjuvant-induced Swiss mouse pain model assessed as paw withdrawal latency at 10 mg/kg, po starting 1 hr post challenge for 7 days measured after 2 to 7 days by electronic pressure-meter test; format: functional, organism-based; set-up: dose 10 mg/kg; procedure, shortened: as §4
Mus musculus [18] = assay: Antinociceptive activity in po dosed Swiss mouse assessed as inhibition of acetic acid-induced writhing administered 30 mins prior to acetic acid challenge; format: functional, organism-based; procedure, shortened: as §1
Mus musculus [19] = assay: Antihyperalgesic activity in carrageenan-induced mechanical hyperalgesia Swiss mouse model assessed as paw withdrawal latency at 10 mg/kg, po administered 30 mins prior to challenge measured after 1 to 5 hrs post challenge by electronic pressure-meter test in presence of 90 mg/kg L-NAME; format: functional, organism-based; procedure, shortened: as §3
Mus musculus [20] = assay: Antihyperalgesic activity in carrageenan-induced mechanical hyperalgesia Swiss mouse model assessed as paw withdrawal latency at 1 mg/kg, po administered 30 mins prior to challenge by electronic pressure-meter test; format: functional, organism-based; set-up: dose 1 mg/kg; procedure, shortened: as §7
Mus musculus [21] = assay: Antiinflammatory activity in Swiss mouse model assessed as inhibition of carrageenan-induced TNFalpha production in cutaneous plantar tissue at 10 mg/kg, po administered 30 mins prior to challenge measured 3 hrs post challenge by ELISA; format: functional, organism-based; set-up: dose 10 mg/kg; procedure, shortened: as §9
Mus musculus [22] = assay: Antinociceptive activity against formalin-induced pain in Swiss mouse assessed as inhibition of paw flinching at 10 mg/kg, po administered 30 mins prior to formalin challenge; format: functional, organism-based; set-up: dose 10 mg/kg; procedure, shortened: as §2
Mus musculus [23] = assay: Antihyperalgesic activity in carrageenan-induced mechanical hyperalgesia Swiss mouse model assessed as paw withdrawal latency at 3 mg/kg, po administered 30 mins prior to challenge measured after 1 to 3 hrs post stimulus by electronic pressure-meter test; format: functional, organism-based; set-up: dose 3 mg/kg; procedure, shortened: as §7
Mus musculus [24] = assay: Antihyperalgesic activity in carrageenan-induced mechanical hyperalgesia Swiss mouse model assessed as paw withdrawal latency at 10 mg/kg, po administered 30 mins prior to challenge measured after 1 to 5 hrs post challenge by electronic pressure-meter test in presence of PKG inhibitor KT5823; format: functional, organism-based; set-up: dose 10 mg/kg; procedure, shortened: as §6
Mus musculus [25] = assay: Toxicity in Swiss mouse assessed as effect on muscle-relaxing effect at 10 mg/kg, po after 1.5 to 5.5 hrs by roto-rod test; format: organism-based; set-up: dose 10 mg/kg, route oral; settings: in vivo; procedure, shortened: as §8
Mus musculus [26] = assay: Hepatotoxicity in Swiss mouse assessed as change in plasma ALT level at 10 mg/kg, po for 7 days measured over 7 days relative to vehicle-treated control; format: toxicity, organism-based; set-up: dose 10 mg/kg, route oral; settings: in vivo, 168 h
Procedure, shortened: (§10)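 Mice dosed po daily for 7 days: vehicle (2% DMSO/saline or Tris/HCl pH 8.0), 10 mg/kg, or indomethacin 2.5 mg/kg. Heparinized blood is drawn under terminal anesthesia, and plasma AST and ALT are measured with a diagnostic kit. n = 8.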

Mus musculus [27] = assay: Antihyperalgesic activity in carrageenan-induced mechanical hyperalgesia Swiss mouse model assessed as paw withdrawal latency at 10 mg/kg, po administered 30 mins prior to challenge measured after 1 to 5 hrs post challenge by electronic pressure-meter test; format: functional, organism-based; set-up: dose 10 mg/kg; procedure, shortened: as §7
Mus musculus [28] = assay: Hepatotoxicity in Swiss mouse assessed as change in plasma AST level at 10 mg/kg, po for 7 days measured over 7 days relative to vehicle-treated control; format: toxicity, organism-based; set-up: dose 10 mg/kg, route oral; settings: in vivo, 168 h; procedure, shortened: as §10
Mus musculus [29] = assay: Gastrointestinal toxicity in Swiss mouse assessed as increase in stomach MPO activity at 10 mg/kg, po for 7 days measured over 7 days relative to vehicle-treated control; format: organism-based; set-up: dose 10 mg/kg, route oral; settings: in vivo, 168 h
Procedure, shortened: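 Mice dosed po daily for 7 days: vehicle (2% DMSO/saline or Tris/HCl pH 8.0), 10 mg/kg, or indomethacin 2.5 mg/kg. Stomach is homogenized in 50 mM phosphate buffer pH 6.0 with 0.5% HTAB. Supernatant is reacted with o-dianisidine/H2O2 and read at 450 nm. Results expressed as neutrophils ×10^4/mg tissue from a neutrophil standard curve. n = 8.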

In the case of C=C1C[C@@]23CC[C@H]4[C@@](C)(CCC[C@@]4(C)C(=O)O)[C@@H]2CC[C@@H]1C3 [KAURENOIC ACID], the inhibition (Mus musculus [1]) was “Active”, the inhibition (Mus musculus [2]) was “Active” and the Activity (Mus musculus [3]) was “inactive”. The Activity (Mus musculus [4]) was “inactive”, the inhibition (Mus musculus [5]) was “Active” and the Activity (Mus musculus [6]) was “inactive”. The inhibition (Mus musculus [7]) was “Active”, the Activity (Mus musculus [8]) was “inactive” and the Activity (Mus musculus [9]) was “Dose-dependent effect”. The Activity (Mus musculus [10]) was “Non-toxic”, the Activity (Mus musculus [11]) was “Active” and the Activity (Mus musculus [12]) was “Active”. For the same compound, the Activity (Mus musculus [13]) was “Active”, the inhibition (Mus musculus [14]) was “Active” and the Activity (Mus musculus [15]) was “inactive”. For the same compound, the inhibition (Mus musculus [16]) was “Active”, the Activity (Mus musculus [17]) was “Active” and the inhibition (Mus musculus [18]) was “Dose-dependent effect”. For the same compound, the Activity (Mus musculus [19]) was “inactive”, the Activity (Mus musculus [20]) was “inactive” and the inhibition (Mus musculus [21]) was “Active”. For the same compound, the inhibition (Mus musculus [22]) was “Active”, the Activity (Mus musculus [23]) was “Active” and the Activity (Mus musculus [24]) was “inactive”. The Activity (Mus musculus [25]) was “Non-toxic”, the Activity (Mus musculus [26]) was “Non-toxic” and the Activity (Mus musculus [27]) was “Active”. The Activity (Mus musculus [28]) was “Non-toxic” and the Activity (Mus musculus [29]) was “Non-toxic”.
